An excerpt weighted towards active compounds, which were near 4.1% of everything screened.
KCNK9 inh – inhibitors of human KCNK9 two-pore domain potassium channel. Q9NPC2. 310,000 tested, 1.2% active. AID 488922. B-score at 10 µM. HEK293 KCNK9, FluxOR thallium flux fluorescence; stronger effect = lower value;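 active = ratio B-score over 3 SD below the library mean, with starting fluorescence within 5 SD of its mean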;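 note: negative B-score means less thallium flux so channel inhibition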
KCNQ1 block – human KCNQ1 channel inhibition; CHO-K1 KCNQ1, FluxOR thallium flux fluorescence; stronger effect = higher value; B-score at 10 µM; 310,000 tested, 1.3% active; AID 2642;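 active = compounds whose thallium flux B-score, printed positive for inhibition, exceeds three library SD while starting fluorescence stays within three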;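 note: channel opened by potassium depolarization with thallium stimulus after 20 min compound exposure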
hERG rescue – hERG (human) protection from proarrhythmic block; CHO-hERG, FluxOR thallium flux, dofetilide IC70 present; activation (rescue from dofetilide block), less the hit threshold, % at 10 µM; 310,000 tested, 0.51% active;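 active = activation above the mean of controls blocked by dofetilide plus 5 SD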;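 note: thallium influx through hERG after potassium depolarization seen as dye fluorescence rise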
KCNK3 block – human KCNK3 channel inhibition, primary screen. B-score at 10 µM. 340,000 tested, 0.84% active. CHO-KCNK3 thallium flux, FluxOR fluorescence; stronger effect = lower value. O14649;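 active = B-score under library mean minus 4 SD, starting fluorescence ratio at most library mean plus 5 SD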;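 note: more negative B-score means stronger inhibition of thallium flux through KCNK3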
KCC2 mod – modulates chloride dependent transport by human KCC2; 190,000 tested, 2.2% active; KCC2 cells, thallium flux FluoZin-2 fluorescence; Q9H2X9; AID 1456; B-score of Tl+ flux slope (higher = more flux/activation; lower = inhibition) at 10 µM;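 active = thallium flux slope and its plate-corrected score both differing from the plate sample mean at a set confidence after two filtering rounds, in either direction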;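 note: slope of fluorescence scaled to starting intensity during 10 to 20 s after thallium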
Target sequence (Q9H2X9 whole entry, looked up): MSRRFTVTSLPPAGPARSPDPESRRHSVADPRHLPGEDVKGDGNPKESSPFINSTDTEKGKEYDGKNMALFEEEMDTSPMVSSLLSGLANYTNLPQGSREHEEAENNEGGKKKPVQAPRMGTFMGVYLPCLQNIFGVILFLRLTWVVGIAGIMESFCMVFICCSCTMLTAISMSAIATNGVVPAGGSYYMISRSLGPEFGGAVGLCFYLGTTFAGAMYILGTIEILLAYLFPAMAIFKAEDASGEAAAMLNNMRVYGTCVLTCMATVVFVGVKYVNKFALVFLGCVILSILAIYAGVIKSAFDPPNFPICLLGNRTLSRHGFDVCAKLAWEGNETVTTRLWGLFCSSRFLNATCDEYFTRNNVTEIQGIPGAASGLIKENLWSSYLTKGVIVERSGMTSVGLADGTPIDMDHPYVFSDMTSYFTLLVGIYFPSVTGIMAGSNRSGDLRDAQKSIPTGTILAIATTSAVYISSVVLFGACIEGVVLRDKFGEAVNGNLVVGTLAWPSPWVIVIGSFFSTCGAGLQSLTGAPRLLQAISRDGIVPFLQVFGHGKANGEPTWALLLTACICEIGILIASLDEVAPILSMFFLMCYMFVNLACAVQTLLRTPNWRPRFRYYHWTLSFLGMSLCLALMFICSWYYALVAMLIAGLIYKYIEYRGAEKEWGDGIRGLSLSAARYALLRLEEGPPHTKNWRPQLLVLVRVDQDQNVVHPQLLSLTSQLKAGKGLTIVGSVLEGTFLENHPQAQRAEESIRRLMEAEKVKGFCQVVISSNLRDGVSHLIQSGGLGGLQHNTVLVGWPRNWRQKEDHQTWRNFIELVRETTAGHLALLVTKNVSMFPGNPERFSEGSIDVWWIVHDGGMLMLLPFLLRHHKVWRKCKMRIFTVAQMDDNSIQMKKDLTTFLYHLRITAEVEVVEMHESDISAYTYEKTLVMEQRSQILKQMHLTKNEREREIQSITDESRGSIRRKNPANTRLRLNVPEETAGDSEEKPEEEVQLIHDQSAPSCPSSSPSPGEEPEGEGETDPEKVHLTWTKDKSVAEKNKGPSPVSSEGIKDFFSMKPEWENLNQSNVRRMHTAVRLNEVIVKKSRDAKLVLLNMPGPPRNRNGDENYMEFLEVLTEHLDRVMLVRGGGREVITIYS
KCNQ1 pot – potentiators or activators of human KCNQ1 potassium channel | P51787 | CHO-K1 KCNQ1, thallium flux FluxOR fluorescence; stronger effect = higher value | B-score at 10 µM | 310,000 tested, 0.35% active | AID 2648;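 active = fluorescence ratio B-score, a plate-corrected score, at least three library SD, with initial intensity B-score within 5 SD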
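assay system = CHO-K1 cells stably expressing KCNQ1 | medium = assay buffer, equal DMSO in all wells | timing = 37 °C overnight plating, 90-min dark dye load, 20-min compound pretreatment | measured by = kinetic FluxOR thallium fluorescence, 10-s 1-Hz baseline, 110-s post-stimulus read | measure = fluorescence change relative to baseline, converted to B score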
KCC2 sec1 – confirmation of human KCC2 transport modulators | shares compounds with KCC2 mod | HEK293-KCC2, thallium flux, FluoZin2 fluorescence; stronger effect = higher value | normalised thallium flux (F/F0 slope) at 10 µM | 3,700 tested, 15% active | AID 1713;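 active = thallium flux slope above the same plate's solvent-only control mean plus 3 SD; inconclusive = the two replicate wells disagree; inactive = no significant difference from solvent-only control wells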
KCC2 bumet counter – thallium flux despite bumetanide block in KCC2 cells, secondary assay 3 | shares compounds with KCC2 mod | HEK293-KCC2 + bumetanide/ouabain, thallium flux FluoZin2; stronger effect = higher value | normalized thallium flux at 10 µM | 3,700 tested, 49% active;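 active = thallium entry rate above the same plate's blocked-transporter control wells by more than 3 SD; inconclusive = the two repeat wells disagree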;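 note: raw slope of fluorescence over initial fluorescence between 10 and 20 s after thallium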
KCC2 sec2 – KCC2 (human) modulation, second secondary assay; HEK293-KCC2, thallium flux FluoZin2 fluorescence; actives lie on both sides; F/F0 rise rate, 10–20 s post-thallium; normalized thallium flux at 10 µM; AID 1715; 3,700 tested, 23% active; shares compounds with KCC2 mod;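 active = thallium flux slope more than 3 SD above or below the plate's solvent-only control mean, mostly below; inconclusive = the two repeat wells disagreed; inactive = no significant shift from solvent-only controls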;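 note: raw slope with 0.1% DMSO as baseline and bumetanide as block control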
HEK293 Tl flux – acts in parental HEK cells, KCC2 counter-screen; shares compounds with KCC2 mod; HEK293 parental cells, thallium flux FluoZin2, ouabain; baseline-ratio fluorescence slope, 10–20 s after thallium; thallium flux rate (normalised fluorescence) at 10 µM; 3,700 tested, 46% active; AID 1716;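 active = thallium flux rate significantly above the same plate's solvent-only control wells, beyond their mean plus 3 SD; inconclusive = the two replicate wells gave conflicting results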
KCC2 ouabain – confirmation of human KCC2 modulators with ouabain; shares compounds with KCC2 mod; HEK293-KCC2, thallium flux FluoZin2 fluorescence; bidirectional: low = inhibitor, high = activator; raw Tl+ flux slope (below DMSO = inhibition, above = activation) at 10 µM; 3,700 tested, 48% active; AID 1717;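 active = thallium flux slope beyond 3 SD from same-plate DMSO control mean in most replicates, usually higher, sometimes lower; inconclusive = repeat tests gave conflicting results; inactive = no significant difference from controls in most replicates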;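 note: slope of initial-normalized fluorescence between seconds 10 and 20 after thallium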
HEK counter2 – acts in parental HEK cells, second KCC2 counter-screen; shares compounds with KCC2 mod; HEK293 parental, thallium flux FluoZin-2 fluorescence slope; thallium flux slope at 10 µM; 3,700 tested, 33% active; AID 1718;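 active = thallium flux slope above the same plate's solvent-control mean plus 3 SD in both duplicate wells; inconclusive = duplicate wells that disagreed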;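 note: run without ouabain in cells lacking the KCC2 cotransporter; slope of fluorescence scaled to its starting value between 10 and 20 s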
* hit, by the source's call; i = inactive; ? = inconclusive; · = not tested or not shown.

SMILES	KCNK9 inh	KCNQ1 block	hERG rescue	KCNK3 block	KCC2 mod	KCNQ1 pot	KCC2 sec1	KCC2 bumet counter	KCC2 sec2	HEK293 Tl flux	KCC2 ouabain	HEK counter2
O=C1C(Cl)=C(Nc2ccccc2)C(=O)c2ccccc21	i	i	-10	i	4.5*	i	0.0084	0.0066	0.04	0.0044	0.022	0.011
CCOc1ccc(-c2cc(CCCC(=O)NCCc3ccccc3)no2)cc1	i	i	-12	i	-2	i	·	·	·	·	·	·
c1ccc2c(c1)OCC(c1csc3ncnc(N4CCOCC4)c13)O2 (stereo not drawn)	i	i	-2	i	0.78	i	·	·	·	·	·	·
CC1=C(C(=O)OCc2ccccc2)C(c2ccco2)C2=C(CC(C)(C)CC2=O)N1 (stereo not drawn)	i	i	-8	i	-4.3*	i	?	0.0052	0.029	0.0062	0.05*	?
N#Cc1ccc(C(=O)Nn2cnnc2)cc1	i	i	-12	i	·	i	·	·	·	·	·	·
S=c1nc(C2CC2)n(-c2ccccc2)[nH]1	i	i	-6	i	4*	i	0.014*	0.012*	0.031	0.01*	?	?
S=c1[nH]c(-c2ccccc2)cn1/N=C/c1ccc(Br)cc1	i	i	1	i	54*	i	0.011*	0.04*	0.032	0.017*	0.048*	0.011*
CCOC(=O)C1CCCN(C(=O)c2ccc3oc(Cc4ccccc4)nc3c2)C1 (stereo not drawn)	i	i	-12	i	·	i	·	·	·	·	·	·
CC12CC(NC(=O)N1c1cccc(C(=O)NCc3ccccc3)c1)c1ccccc1O2 (stereo not drawn)	i	i	-9	·	·	i	0.0072	?	0.03	0.0074	0.019	0.011
Cc1oc(-c2ccccc2)nc1C(=O)Nc1nccs1	i	i	-13	i	7.7*	i	0.01	0.016*	0.032	0.0097*	0.022	0.012*
CC(C)CNC(=S)NC(=O)c1csc([N+](=O)[O-])c1	i	i	-4	i	31*	i	?	0.069*	0.037	0.021*	0.036*	0.015*
CCOc1ccc(C(=O)N/N=C(/C)C2C(=O)c3ccccc3C2=O)cc1	i	i	-10	i	-0.85	i	·	·	·	·	·	·
C[C@@]12C(=O)Nc3cc(F)c(F)cc3C(=O)N1[C@H]1c3cc(Cl)ccc3OC[C@@H]1[C@@H]2c1ccccc1	·	·	·	i	·	·	·	·	·	·	·	·
S=C(Nc1ccccn1)Nc1ccccc1Cl	i	i	-10	i	5*	i	0.0079	0.014*	0.029	0.0082*	?	0.0093
CCOc1ccccc1NC(=O)CCS(=O)(=O)c1ccc2c(c1)CCN2C(C)=O	i	i	0	i	·	i	·	·	·	·	·	·
COC(=O)c1cc2c(ccn2-c2ccc(F)cc2)n1CC(=O)N1CCN(C(=O)c2ccco2)CC1	·	·	·	i	-6.7*	·	?	?	0.028*	0.0095*	?	0.01
COc1ccc(C(=O)CSc2nnnn2Cc2ccccc2)cc1	i	i	0	i	-6.4*	i	0.0048	0.0074*	0.025*	0.0076	?	0.012
O=S(=O)([N-]c1nc2ccccc2nc1-[n+]1ccc(-c2ccncc2)cc1)c1ccccc1	i	i	-11	i	0.9	i	·	·	·	·	·	·
Cc1cccc(-c2n[nH]c(=S)n2/N=C/c2ccc(C)s2)c1	i	i	-4	i	13*	i	0.011	0.031*	0.033	0.016*	0.028	0.012*
CC(C)(C)NC(=O)C(=O)NNC(=O)c1cccc(F)c1	i	i	-12	i	21*	i	0.006	0.025*	0.038*	0.024*	0.032*	0.026*
CCOC(=O)c1ccc(S(=O)(=O)N2CCN(C3CC(=O)N(c4ccccc4C(F)(F)F)C3=O)CC2)cc1 (stereo not drawn)	·	·	·	i	·	·	·	·	·	·	·	·
COc1ccc(Cc2ccccc2C(=O)O)cc1	·	·	·	i	·	·	·	·	·	·	·	·
COP(=O)(OC)C(Nc1ccc(C)cc1)c1ccc(Br)cc1 (stereo not drawn)	·	·	·	i	·	·	·	·	·	·	·	·
CCOc1ccc(S(=O)(=O)NCCSCc2ccco2)cc1	i	i	-12	i	·	i	0.019	0.0044	0.027	0.0069	0.015	0.011
COc1ccc(S(=O)(=O)N2CCC(C(=O)Nc3nccs3)CC2)cc1	i	i	-6	i	·	i	·	·	·	·	·	·
SMILES	KCNK9 inh	KCNQ1 block	hERG rescue	KCNK3 block	KCC2 mod	KCNQ1 pot	KCC2 sec1	KCC2 bumet counter	KCC2 sec2	HEK293 Tl flux	KCC2 ouabain	HEK counter2
CCOC(=O)c1nnn(-c2nc(OC)nc(N3CCCCC3)n2)c1-c1ccccc1	·	·	·	·	-1.8	·	·	·	·	·	·	·
CCCCC(CCC(=O)O)(C(=O)OCC)c1csc(Nc2ccccc2)n1 (stereo not drawn)	i	i	-7	i	-3.9*	i	0.0077	0.0065	0.034	0.0066	0.017*	0.01
CC(C)(C)SCCNC(=O)/C=C/c1cccc([N+](=O)[O-])c1	i	i	-7	i	3.7*	i	0.0093	0.0063	0.033	0.0047	0.02	0.011
COC(=O)c1c(C)c2c(C)cc3ccccn3c-2c1C(=O)OC	i	i	-6	i	0.3	i	·	·	·	·	·	·
Cc1ccc(/C=N/NC(=O)c2ccoc2C)s1	i	i	-9	i	2	i	·	·	·	·	·	·
CCCCCCCCNC(=O)C(CCC(=O)OCc1ccccc1)NC(C)=O (stereo not drawn)	i	i	-14	i	·	i	0.0056	0.0043	0.023*	?	0.013*	0.0099
COc1ccccc1CNC(=O)CCS(=O)(=O)c1ccc(Cl)cc1	i	i	-16	i	·	i	·	·	·	·	·	·
CCOc1cc(/C=C(/C#N)c2ccc(F)cc2)ccc1OCc1ccc(C(=O)O)o1	i	i	-34	i	-4.9*	i	0.016	0.004	0.024*	0.0055*	0.012*	?

Screening data from PubChem BioAssay.
